# Only a selection was taken, and hits are over-represented in it overall.
# Lmaj promast: reduces viability of Leishmania major promastigotes; resazurin fluorescence viability; inhibition, % at 10 µM; 200,000 compounds, 9% hits; AID 1063; in the data active = inhibition above about 50%;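 also: promastigotes grown with compound for 44 hours at 28 °C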
# S1P4 antag: human S1P4 receptor antagonism; 220,000 compounds, 0.26% hits; AID 1510; S1P4-expressing cells, antagonist mode, reporter read-out; O95977; inhibition, % at 4.98 µM; in the data active = inhibition above about 29%
# Target sequence (O95977 whole entry, looked up): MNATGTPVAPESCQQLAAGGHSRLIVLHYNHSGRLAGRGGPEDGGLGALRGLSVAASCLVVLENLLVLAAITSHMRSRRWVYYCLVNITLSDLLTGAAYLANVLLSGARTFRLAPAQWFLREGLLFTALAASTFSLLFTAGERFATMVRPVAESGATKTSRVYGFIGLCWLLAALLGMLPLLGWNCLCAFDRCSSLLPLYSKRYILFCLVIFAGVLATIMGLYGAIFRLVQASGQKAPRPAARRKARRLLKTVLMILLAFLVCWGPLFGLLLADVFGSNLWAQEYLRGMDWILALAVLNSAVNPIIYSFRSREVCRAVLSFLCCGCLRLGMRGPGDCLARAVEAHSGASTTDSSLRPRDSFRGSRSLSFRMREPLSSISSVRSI
# S1P3 antag: blocks the human S1P3 receptor; Q99500; CHO S1P3 NFAT-BLA reporter, FRET fluorescence, antagonist mode; inhibition, % at 4.98 µM; 170,000 compounds, 0.27% hits; AID 485;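 active = inhibition above the plate cutoff, the mean inhibition of test wells on that plate plus 3 SD, cut at about 28% in these data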;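 also: cells challenged with S1P at its EC80 of 0.8 µM; blue over green emission ratio from cleaved BLA substrate after 4 h stimulation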
# S1P4 ag: agonists of human S1P4 receptor; O95977; S1P4-expressing cell line, agonist reporter assay; activation, % at 4.98 µM; 220,000 compounds, 0.35% hits; AID 1509; in the data active = activation above about 11%
# MDM2 E3 inh: inhibitors of human Mdm2 E3 ubiquitin ligase; Q00987; AID 1230; cell-based MDM2 ubiquitination luciferase reporter, 2 h; 0 = plate control, 100 = twice control, blank-subtracted; 210,000 compounds, 0.11% hits; signal enhancement, % at 5 µM;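 active = signal enhancement of 30% or more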;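 also: luminescence tracks abundance of the self-degrading MDM2-luciferase fusion protein; higher signal means inhibition of MDM2 E3 ligase activity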
#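 test system = mammalian cells stably expressing self-ubiquitinating, self-degrading MDM2 E3–luciferase fusion | quantity = 2000 cells/well | incubation = cell settling 4 h, compound treatment 2 h, both 37 °C | signal = luminescence with SteadyLite reagent, 15 min at room temperature | evaluation = % enhancement relative to plate controls after blank subtraction | benchmarks = plate controls and plate blanks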
# Hits are given with their value; n = inactive; x = no result shown.
SMILES,Lmaj promast,S1P4 antag,S1P3 antag,S1P4 ag,MDM2 E3 inh
O=C(N/N=C/c1ccccn1)c1cc(-c2ccc(Cl)cc2)nc2ccccc12,98,n,n,n,n
Cc1ccc(OCCCN2CCOCC2)c([N+](=O)[O-])c1,89,n,n,n,n
CCN(c1ccccc1)c1nc2nonc2nc1NCCO,x,n,n,n,n
COc1ccc(C2CC(c3ccc(Br)cc3)Nc3nc(N)nn32)cc1 (stereo not given),n,n,n,n,n
CCN(CC(=O)NC1CCS(=O)(=O)C1)S(=O)(=O)c1ccc(C)c(C)c1 (stereo not given),55,n,n,n,n
O=C(Nc1ccc(S(=O)(=O)N2CCOCC2)cc1)c1cc(-c2ccccc2O)n[nH]1,x,n,n,n,n
c1ccc(Cn2ncc3c2ncn2nc(-c4ccncc4)nc32)cc1,x,x,n,x,x
CC1CCCN(C(=O)Cc2cn(Cc3cccc(Cl)c3)c3ccccc23)C1 (stereo not given),96.6,n,n,n,n
N#Cc1c(N)nc2c3c(sc(=N)c2c1N)NC(=O)CC3c1c(F)cccc1Cl (stereo not given),100,n,x,n,n
Cc1ccc(S(=O)(=O)N2CCOCC2)cc1C(=O)Nc1ccc2c(c1)CCC2,52,n,n,n,n
O=C(Nc1ccc(N2CCOCC2)cc1)C1CC(=O)N(c2ccc(F)cc2)C1 (stereo not given),n,n,n,n,n
O=C(NNS(=O)(=O)c1ccc([N+](=O)[O-])cc1)c1cnn(-c2ccccc2)c1-n1cccc1,n,n,x,n,n
Cc1ccc(/C=N/NC(=O)CNC(=O)c2ccc(S(=O)(=O)N(C)C)cc2)cc1,n,n,n,n,n
CCN1CCN(c2ncnc3c2cnn3-c2ccccc2)CC1,n,n,90.1,n,n
Cc1ccc(C(=O)Nc2cc(C)c(OCC(=O)N3CCOCC3)c(C)c2)cc1,n,n,x,n,n
O=S(=O)(c1ccc(F)c(F)c1)N1CCN(Cc2ccc3c(c2)OCO3)CC1,78,n,n,n,n
OC1(c2cccc(F)c2)CCN(Cc2ccncc2)CC1,93.6,n,n,n,n
CC(C)CC(=O)NC(=S)Nc1ccc(S(=O)(=O)N2CCN(C)CC2)cc1,67,n,n,n,n
O=C1C(NS(=O)(=O)c2cccs2)=C(N2CCN(Cc3ccccc3)CC2)C(=O)c2ccccc21,x,n,n,n,n
O=C(CNC(=O)c1ccncc1)N/N=C/c1cc(Br)ccc1O,98.4,n,n,n,n
O=C1C2C3C=CC(O3)C2C(=O)N1CC(O)c1ccccc1 (stereo not given),n,n,n,n,n
O=[N+]([O-])c1ccc(CN2CCN(Cc3c[nH]c4ccccc34)CC2)cc1,83.2,n,n,n,n
COC(=O)c1ccccc1NC(=S)N1CCC(N2CCCCC2)CC1,73.3,n,n,n,n
Cc1nc2ccc(NC(=O)c3ccc([N+](=O)[O-])cc3[N+](=O)[O-])cc2s1,100,n,n,n,n
COc1ccc(-n2c(C)cc(-c3cn4cccc(C)c4n3)c2C)cc1,63.0,n,n,n,n
SMILES,Lmaj promast,S1P4 antag,S1P3 antag,S1P4 ag,MDM2 E3 inh
Cc1cccc(C(C)(C)C)c1OCCCCN1CCCC1,99.6,n,x,n,n
CC1(C)C(=O)Nc2ccccc2N1C(=O)COc1cccnc1[N+](=O)[O-],n,n,n,n,n
CN(Cc1ccccc1)C(=O)COC(=O)C1=NNC(=O)CC1,51.9,n,n,n,n
CCOc1cc(S(=O)(=O)NCC2OCCc3ccccc32)c(OCC)cc1-n1cnnn1 (stereo not given),n,n,n,n,n
N#Cc1cccc(NC(=O)C2SC(=Nc3ccccc3)C(C(=O)N3CCOCC3)=C2N)c1 (stereo not given),53.5,n,n,n,n
CCOC(=O)C(NC(=O)N(C)C)(Nc1sc(C)c(CC)c1C#N)C(F)(F)F (stereo not given),n,n,n,n,n
O=C(O)c1ccc(CNCc2cccc(Cl)c2)cc1,n,n,n,n,n
CO/C(N)=C(\C#N)N=Cc1ccccc1Cl,n,n,n,n,n
Cc1ccc2nc(NC(=O)c3ccc(Cl)s3)sc2c1,n,n,n,n,n
Cc1cc(C)nc(SC(C)CNS(=O)(=O)c2ccccc2)n1 (stereo not given),n,n,n,n,n
COc1ccc2c(-c3ccccc3)cc(SC(C)C(N)=O)nc2c1 (stereo not given),80.8,n,n,n,n
O=C(c1ccc2nc(N3CCCCC3)sc2c1)N1CCN(Cc2ccc3c(c2)OCO3)CC1,68,n,n,n,n
FC(F)(F)c1cccc(Cn2nnnc2-c2cccc(C(F)(F)F)c2)c1,n,n,x,n,n
CN1CCN(c2ccc(Cl)cc2NC(=O)CCN2C(=O)c3ccccc3C2=O)CC1,77,n,n,n,n
O=c1c2ccccc2nnn1CSc1nnc(-c2cccc(S(=O)(=O)N3CCCCC3)c2)o1,71.2,n,x,n,n
CCS(=O)(=O)N1Cc2ccccc2CC1C(=O)Nc1nc2ccccc2s1 (stereo not given),67.0,n,n,n,n
COC(=O)c1ccccc1NC(=S)N(Cc1ccc2c(c1)OCO2)Cc1cc2cccc(C)c2[nH]c1=O,67,n,n,n,n
Cc1cc(Cl)cc(C)c1OCCCCn1ccnc1,100,n,n,n,n
COc1ccc(CNc2ccc3c(c2)ncn3-c2ccccc2OC)cc1,100,n,x,n,n
Cc1ccc(NC(=S)Nc2ccccn2)cc1C,x,n,n,n,n
O=C(N/N=C(\c1ccccc1)c1ccccn1)c1cccc([N+](=O)[O-])c1,100.2,n,n,n,n
NNC(=O)c1cc2c(N3CCC(Cc4ccccc4)CC3)ncnc2s1,n,n,n,n,n
O=C(/C=C/c1cn(-c2ccccc2)nc1-c1cccnc1)c1ccco1,100,n,n,n,n
CC(C)NS(=O)(=O)c1ccc(NC(=S)NC(=O)c2ccc(-c3ccccc3)cc2)cc1,93,n,x,n,n
Cc1nc(-c2cccnc2)sc1C(=O)Nc1cccc(C(F)(F)F)c1,n,n,x,n,n
SMILES,Lmaj promast,S1P4 antag,S1P3 antag,S1P4 ag,MDM2 E3 inh
O=C(O)CCC(=O)Nc1ccc(/C=C/C(=O)C2CC2)cc1,n,n,n,n,n
Cc1cc(C)cc(NC(=S)NCCN(C2CCCCC2)C2CCCC2)c1,62.5,n,n,n,n
O=C1N/C(=C/c2ccc(Br)cc2)C(O)=C1C=NCc1ccccc1,78.9,n,n,n,n
O=C(c1ccc(CS(=O)(=O)c2ccc(Br)cc2)o1)N1CCCCCC1,n,n,n,n,n
Cc1cccc(NC(c2ccc(O)cc2)c2ccc3ccc(C)nc3c2O)n1 (stereo not given),n,n,x,n,n
COc1ccc2c(c1)c1ccccc1n2C,n,n,n,n,n
FC(F)(F)c1ccccc1CN1CCN(C2CCCCCC2)CC1,97.2,n,n,n,n
COC(=O)/C(C#N)=C/c1c(Oc2cc(C)cc(C)c2)nc2c(C)cccn2c1=O,97,n,n,n,n
C=CC(O)(C#CCN(CC)CC)c1ccccc1 (stereo not given),n,n,n,n,n

# Compound activity: PubChem, several laboratories
